ChEMBL document CHEMBL5661984, “Allosteric ligands for the pharmacologically dark receptors GPR68 and GPR65” (Nature, 2015)
The source made the active and inactive calls. The calls are words filed in the database; no cut-off is given here.

Assays:
[1] = molecular target: C-X-C chemokine receptor type 4 (Homo sapiens) (UniProt P61073); assay: Agonist activity against CXCR4 receptor (unknown origin) transfected in human HEK293T cells at 10 uM incubated for 15 mins in presence of CXCL12 by luminescence counter analysis; assay type: functional, cell-based
Sequence of C-X-C chemokine receptor type 4 (Homo sapiens) (P61073 whole entry): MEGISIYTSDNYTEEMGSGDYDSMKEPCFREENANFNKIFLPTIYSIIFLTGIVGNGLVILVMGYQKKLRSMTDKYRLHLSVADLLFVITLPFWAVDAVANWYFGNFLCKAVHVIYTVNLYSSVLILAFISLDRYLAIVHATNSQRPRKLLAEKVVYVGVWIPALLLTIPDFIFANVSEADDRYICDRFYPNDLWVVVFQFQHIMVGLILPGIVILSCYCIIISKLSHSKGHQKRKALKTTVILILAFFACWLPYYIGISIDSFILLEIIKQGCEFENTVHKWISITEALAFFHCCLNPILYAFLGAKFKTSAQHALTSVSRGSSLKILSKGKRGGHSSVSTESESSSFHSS
Outline: (§1)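 HEK293-T cells transiently transfected with CXCR4 and the GloSensor cAMP reporter, plated in DMEM with 1% dialyzed FBS. Test compound at 10 μM in 20 mM HEPES/HBSS, pH 7.4, 15 min at room temperature. Agonist mode: luciferin (4 mM final) plus 200 nM isoproterenol added, 20 min. Antagonist mode: compound 10 min, then reference agonist at EC80 for 10 min, then luciferin/isoproterenol. Luminescence read. CXCL12 (1 or 3 μM) is the agonist control and AMD3100 (10 μM) the antagonist control. n=2.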

[2] = molecular target: C-X-C chemokine receptor type 4 (Homo sapiens) (UniProt P61073); assay: Antagonist activity against CXCR4 receptor (unknown origin) transfected in human HEK293T cells at 10 uM incubated for 15 mins in presence of AMD3100 by luminescence counter analysis; assay type: functional, cell-based; outline: as §1
[3] = molecular target: T1, G-protein coupled receptor 65 (Homo sapiens, UniProt Q8IYL9); assay: Antagonist activity against GPR65 (unknown origin) transfected in human HEK293T cells incubated for 15 mins by luminescence counter analysis; assay type: functional, cell-based; conditions: for Activity: filed as antagonist
T1 sequence (Q8IYL9 whole entry): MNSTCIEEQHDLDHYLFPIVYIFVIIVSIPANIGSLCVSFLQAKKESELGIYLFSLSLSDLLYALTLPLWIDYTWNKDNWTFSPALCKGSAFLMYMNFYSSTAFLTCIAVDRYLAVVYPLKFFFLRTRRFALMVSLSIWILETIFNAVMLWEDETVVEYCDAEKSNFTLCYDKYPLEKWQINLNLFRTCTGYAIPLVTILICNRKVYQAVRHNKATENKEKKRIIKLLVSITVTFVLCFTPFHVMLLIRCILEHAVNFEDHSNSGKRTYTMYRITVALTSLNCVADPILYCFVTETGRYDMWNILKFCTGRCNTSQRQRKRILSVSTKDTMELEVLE
Outline: (§2)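 GloSensor split-luciferase cAMP assay. HEK293-T cells transiently co-transfected with GPR65 (wild type or the D153A, R187L, F242A or Y272A mutant) and GloSensor 7A reporter. Cells plated in DMEM with 1% dialyzed FBS for at least 6 h, then loaded with luciferin (4 mM, in drug buffer pH 8.4) for 90 min at 37°C. Compounds added at set pH in HBSS with 10 mM HEPES/10 mM MES, with TAPS for higher pH. Luminescence read after about 20 min at room temperature. Data normalized to buffer basal and fitted to a 4-parameter logistic.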

[4] = molecular target: T2, G-protein coupled receptor 68 (Homo sapiens, UniProt Q15743); assay: Binding affinity to GPR68 expressed in human HEK293T cells assessed as cAMP production in presence of H+ proton by Split-luciferase based luminescence counter analysis; assay type: cell-based; conditions: filed as positive allosteric modulator
T2 sequence (Q15743 whole entry): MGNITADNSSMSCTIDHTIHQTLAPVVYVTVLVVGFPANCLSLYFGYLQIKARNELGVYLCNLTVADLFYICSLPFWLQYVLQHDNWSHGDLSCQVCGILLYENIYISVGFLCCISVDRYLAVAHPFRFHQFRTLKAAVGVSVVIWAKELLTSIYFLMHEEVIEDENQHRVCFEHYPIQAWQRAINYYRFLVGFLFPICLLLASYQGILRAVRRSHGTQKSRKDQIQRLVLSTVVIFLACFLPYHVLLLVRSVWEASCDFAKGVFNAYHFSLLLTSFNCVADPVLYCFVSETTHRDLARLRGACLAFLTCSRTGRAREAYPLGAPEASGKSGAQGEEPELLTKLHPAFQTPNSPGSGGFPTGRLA
Outline: (§3)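 Proton concentration-response of GPR68 (wild type or E160A/K/Q, R189L/M, H269F mutants) in transiently transfected HEK293-T cells. Read-out: GloSensor cAMP, with luciferin loading 90 min at 37°C at pH 8.4. Run with and without increasing modulator concentrations; 20 min at room temperature before luminescence. Proton KA fixed to the proton EC50 without modulator. KB, τA, α, β fitted globally with an operational allosteric model. n=4.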

[5] = molecular target: T2, G-protein coupled receptor 68; assay: Positive allosteric modulator activity at GPR68 expressed in human HEK293T cells assessed as cAMP production in presence of H+ proton by Split-luciferase based luminescence counter analysis (reference value: 26.4 to 43.8 %); assay type: functional, cell-based; outline: as §3
[6] = molecular target: T2, G-protein coupled receptor 68; assay: Positive allosteric modulator activity at GPR68 expressed in human HEK293T cells assessed as cAMP production in presence of H+ proton by Split-luciferase based luminescence counter analysis (reference value: 6.53 to 6.72); assay type: functional, cell-based
[7] = molecular target: T1, G-protein coupled receptor 65; assay: Agonist activity against GPR65 (unknown origin) transfected in human HEK293T cells on pH 6.80 to 7.40 at 30 uM incubated for 15 mins by luminescence counter analysis; assay type: functional, cell-based
[8] = tested on: HEK293T; assay: Antagonist activity against GPR65 R187L mutant (unknown origin) transfected in human HEK293T cells incubated for 15 mins by luminescence counter analysis; assay type: cell-based; conditions: filed as antagonist; outline: as §2
[9] = tested on: HEK293T; assay: Antagonist activity against GPR65 F242A mutant (unknown origin) transfected in human HEK293T cells incubated for 15 mins by luminescence counter analysis; assay type: cell-based; conditions: filed as antagonist; outline: as §2
[10] = tested on: HEK293T; assay: Antagonist activity against GPR65 Y272A mutant (unknown origin) transfected in human HEK293T cells incubated for 15 mins by luminescence counter analysis; assay type: cell-based; conditions: filed as antagonist; outline: as §2
[11] = Antagonist activity against GPR65 D153A mutant (unknown origin) transfected in human HEK293T cells incubated for 15 mins by luminescence counter analysis; assay type: cell-based; conditions: HEK-293T, 0.25 h; outline: as §2
[12] = molecular target: T1, G-protein coupled receptor 65; assay: Antagonist activity against GPR65 (unknown origin) transfected in human HEK293T cells incubated for 15 mins by luminescence counter analysis relative to control; assay type: functional, cell-based; outline: as §2
[13] = Antagonist activity against GPR65 D153A mutant (unknown origin) transfected in human HEK293T cells incubated for 15 mins by luminescence counter analysis relative to control; conditions: HEK-293T, 0.25 h, condition central nervous system disease; outline: as §2
[14] = molecular target: T2, G-protein coupled receptor 68; assay: Positive allosteric modulator activity at GPR68 expressed in human HEK293T cells assessed as proton-mediated calcium release at 10 uM incubated for 10 mins by Fluo-4 Direct calcium dye based FLIPR assay (reference value: 1.30 %); assay type: functional, cell-based
[15] = Positive allosteric modulator activity at GPR68 E160K mutant transfected in human HEK293T cells assessed as proton-mediated calcium release at 10 uM incubated for 10 mins by Fluo-4 Direct calcium dye based FLIPR assay (reference value: 1.38 +/- 0.01 %); conditions: HEK-293T, condition central nervous system disease
[16] = Positive allosteric modulator activity at GPR68 E160Q mutant transfected in human HEK293T cells assessed as proton-mediated calcium release at 10 uM incubated for 10 mins by Fluo-4 Direct calcium dye based FLIPR assay (reference value: 1.25 +/- 0.01 %); conditions: HEK-293T, condition central nervous system disease
[17] = Positive allosteric modulator activity at GPR68 R189L mutant transfected in human HEK293T cells assessed as proton-mediated calcium release at 10 uM incubated for 10 mins by Fluo-4 Direct calcium dye based FLIPR assay (reference value: 1.42 +/- 0.01 %); conditions: HEK-293T, condition central nervous system disease
[18] = Positive allosteric modulator activity at GPR68 R189M mutant transfected in human HEK293T cells assessed as proton-mediated calcium release at 10 uM incubated for 10 mins by Fluo-4 Direct calcium dye based FLIPR assay (reference value: 1.43 +/- 0.01 %); conditions: HEK-293T, condition central nervous system disease
[19] = Positive allosteric modulator activity at GPR68 H269F mutant transfected in human HEK293T cells assessed as proton-mediated calcium release at 10 uM incubated for 10 mins by Fluo-4 Direct calcium dye based FLIPR assay (reference value: 1.57 +/- 0.01 %); conditions: HEK-293T, condition central nervous system disease
[20] = Positive allosteric modulator activity at GPR68 E160K mutant transfected in human HEK293T cells assessed as proton-mediated calcium release at 10 uM incubated for 10 mins by Fluo-4 Direct calcium dye based FLIPR assay (reference value: 6.79 +/- 0.02); assay type: cell-based; conditions: HEK-293T
[21] = Positive allosteric modulator activity at GPR68 E160Q mutant transfected in human HEK293T cells assessed as proton-mediated calcium release at 10 uM incubated for 10 mins by Fluo-4 Direct calcium dye based FLIPR assay (reference value: 6.86 +/- 0.04); assay type: cell-based; conditions: HEK-293T
[22] = Positive allosteric modulator activity at GPR68 R189L mutant transfected in human HEK293T cells assessed as proton-mediated calcium release at 10 uM incubated for 10 mins by Fluo-4 Direct calcium dye based FLIPR assay (reference value: 6.85 +/- 0.02); assay type: cell-based; conditions: HEK-293T
[23] = Positive allosteric modulator activity at GPR68 R189M mutant transfected in human HEK293T cells assessed as proton-mediated calcium release at 10 uM incubated for 10 mins by Fluo-4 Direct calcium dye based FLIPR assay (reference value: 6.77 +/- 0.01); assay type: cell-based; conditions: HEK-293T
[24] = Positive allosteric modulator activity at GPR68 H269F mutant transfected in human HEK293T cells assessed as proton-mediated calcium release at 10 uM incubated for 10 mins by Fluo-4 Direct calcium dye based FLIPR assay (reference value: 6.44 +/- 0.02); assay type: cell-based; conditions: HEK-293T
[25] = filed as positive allosteric modulator

O=C1CN=C(c2ccccc2Cl)c2cc([N+](=O)[O-])ccc2N1
Activity [1]: inactive
Activity [2]: inactive

O=C(Nc1nc(-c2ccc3c(c2)OCCO3)cs1)c1csnn1
Activity [3]: Active

Nc1nc(NCc2cccc(F)c2)nc(-c2ccc(F)c(F)c2CO)n1
pKb [4]: 4.01

COc1ccc(CNc2nc(N)nc(-c3ccccc3CO)n2)cc1
pKb [4]: 4.35

Nc1nc(NCCCCc2ccccc2)nc(-c2ccccc2CO)n1
pKb [4]: 5.82

Cc1ccc(-c2nc(N)nc(NCc3ccccc3)n2)c2cccnc12
Emax [5]: 31%
EC50 [6]: 0.0955 µM
pKb [4]: 4.92

Nc1nc(NCc2cccc(F)c2)nc(-c2ccc(F)cc2N)n1
pKb [4]: 3.68

Nc1nc(NCc2ccccc2F)nc(-c2cc(F)c(F)cc2N)n1
pKb [4]: 4.93

Nc1nc(-c2ccc(Cl)c(Cl)c2)c(-c2ccncc2)s1
pKb [4]: 7.51

COc1ccc(-c2csc(NC(=O)CSc3nc[nH]n3)n2)cc1OC
Activity [7]: inactive
EC50 [3]: 0.501 µM
Activity [8]: Active
Activity [9]: Active
Activity [10]: Active
EC50 [11]: 6.31 µM
Emax [12]: 2.2%
Emax [13]: 1.5%

COc1ccc(-c2nc(N)nc(NCc3ccccc3)n2)c(CO)c1
pKb [4]: 4.43

Nc1nc(NCCCc2ccccc2)nc(-c2ccccc2CO)n1
pKb [4]: 5.75

CCCCNc1c(C(=O)OCC)c(C)nc2c1cnn2CC
pKb [4]: 5.2

Nc1nc(NCc2ccccc2)nc(-c2cc(F)cc(F)c2)n1
Emax [14]: 1.24%
Emax at 10 µM [15]: 1.38%
Emax at 10 µM [16]: 1.11%
Emax at 10 µM [17]: 1.49%
Emax at 10 µM [18]: 1.41%
Emax at 10 µM [19]: 1.63%
EC50 [20]: 0.141 µM
EC50 [21]: 0.102 µM
EC50 [22]: 0.105 µM
EC50 [23]: 0.141 µM
EC50 [24]: 0.324 µM
Emax [5, 25]: 70.7%
EC50 [6]: 0.11 µM

OC1CCC(Nc2nc(-c3ccccc3)nc3[nH]ccc23)CC1 (stereo not drawn)
pKb [4]: 6.2

Nc1nc(NCc2cccc(F)c2)nc(-c2cccc(F)c2N)n1
pKb [4]: 3.88

Nc1nc(NCc2ccccc2)nc(-c2ccc(F)c(F)c2CO)n1
pKb [4]: 3.84

Nc1nc(NCc2ccccc2F)nc(-c2cccc(F)c2N)n1
pKb [4]: 4.11

Nc1nc(NCc2ccccc2F)nc(-c2ccc(F)cc2N)n1
pKb [4]: 4.23

Nc1nc(NCc2cccc(F)c2)nc(-c2cc(F)c(F)cc2N)n1
pKb [4]: 4.66

Nc1nc(NCc2cc[nH]n2)nc(-c2ccccc2CO)n1
pKb [4]: 5.17

CC(=O)c1cccc(-c2nc(N)nc(Nc3ccc(C)cc3)n2)c1
Emax [5, 25]: 67.3%
EC50 [6]: 0.0575 µM
pKb [4]: 6.31

Nc1nc(NCc2ccccc2)nc(-c2ccccc2N)n1
Emax [5, 25]: 50.2%
EC50 [6]: 0.0631 µM
pKb [4]: 5.22

Nc1nc(NCCc2ccccc2)nc(-c2ccccc2CO)n1
pKb [4]: 5.43

COc1cc([C@H]2NC(=O)c3[nH]nc(-c4ccco4)c32)ccc1O
Emax [5, 25]: 46.9%
EC50 [6]: 0.158 µM
pKb [4]: 5.17

O=C1N[C@H](c2ccccc2[N+](=O)[O-])c2c(-c3ccccc3)n[nH]c21
Emax [5, 25]: 50.8%
EC50 [6]: 0.186 µM
pKb [4]: 5.48

O=C1CN=C(c2ccccc2F)c2cc(Cl)ccc2N1
Activity [1]: inactive
Activity [2]: inactive

Nc1nc(NCc2ccccc2)nc(-c2ccc(CO)cc2)n1
pKb [4]: 4.93

Nc1nc(NCc2ccccc2)nc(-c2ccc(F)c(F)c2)n1
Emax [5, 25]: 68.8%
EC50 [6]: 0.0912 µM
pKb [4]: 5.69

O=C1N[C@H](c2cccc([N+](=O)[O-])c2)c2c(-c3ccco3)n[nH]c21
Emax [5, 25]: 60.3%
EC50 [6]: 0.107 µM
pKb [4]: 4.42

O=C1CCc2cc(-c3csc(NC(=O)c4ccc(-c5ccccc5F)o4)n3)ccc2N1
Activity [3]: Active

O=C1CN=C(c2ccccc2)c2cc(Cl)ccc2N1
Activity [1]: inactive
Activity [2]: inactive
